# Screening results: PubChem BioAssay, several laboratories
# MIN6 prolif: inducers of MIN6 beta-cell proliferation, primary screen, ATP luminescence, uHTS | MIN6 cells proliferation, ATPlite luminescence, 48 h; cells starved in 0.2% serum; 100% = growth in 10% serum | proliferation, % at 10 µM | 330,000 compounds, 0.29% hits | AID 2380, 2010;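 active means compounds whose signal lies at least 3.5 SD above the mean of all wells on their plate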;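 further: 0% = DMSO-treated cells in low-serum medium and 100% = 10% serum control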
# V-ATPase pH: regulators of yeast V-ATPase proton pumping, primary screen, pHLuorin cytosolic pH fluorescence; response, % at 10 µM; S. cerevisiae; 350,000 compounds, 0.37% hits; in the data active means response mostly above about 7.3%, no sharp cut-off; inactive means mostly below about 5.4%; further: actives read high
# Xi reactivation: activators of inactive X chromosome reactivation, primary screen, imaging, XiGFP fibroblasts, GFP high-content imaging, set 2. XiGFP mouse fibroblasts, % GFP-positive cells imaging, 3 d; cells co-treated with 5-aza-dC sensitizer; scaled so ellipticine positive control = 100%. 360,000 compounds, 0.055% hits. activation, % at 7.58 µM;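 active means mean normalized replicate activation at least 10% and every replicate at or above 10%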;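 further: 0% = median of on-plate neutral control wells and 100% = ellipticine 6 µM median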
#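 Assay system: SV40-immortalized XiGFP fibroblast cells, line 68-5-11; buffer or medium: DMEM plus 5-aza-dC sensitizer; compound: one concentration, pinned; timing: compounds 3 days, fix/stain 15 min at room temperature; benchmarks: positive control ellipticine, 6 µM final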
# NTR1 ag: agonists of human NTR1, primary screen, imaging, U2OS cells, beta-arrestin-GFP, high content; Neurotensin receptor type 1 (Homo sapiens), P30989; NTR1-U2OS beta-arrestin-GFP spot imaging, agonist mode; activation, % at 20 µM; 330,000 compounds, 0.17% hits; AID 493036, 2011;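 active means activation at or above 40% of the spot to cytoplasm intensity ratio, with at least 20 cells analyzed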;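 further: 0% = DMSO without peptide and 100% = 100 nM NTR1 peptide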
# Target sequence (P30989 whole entry, looked up): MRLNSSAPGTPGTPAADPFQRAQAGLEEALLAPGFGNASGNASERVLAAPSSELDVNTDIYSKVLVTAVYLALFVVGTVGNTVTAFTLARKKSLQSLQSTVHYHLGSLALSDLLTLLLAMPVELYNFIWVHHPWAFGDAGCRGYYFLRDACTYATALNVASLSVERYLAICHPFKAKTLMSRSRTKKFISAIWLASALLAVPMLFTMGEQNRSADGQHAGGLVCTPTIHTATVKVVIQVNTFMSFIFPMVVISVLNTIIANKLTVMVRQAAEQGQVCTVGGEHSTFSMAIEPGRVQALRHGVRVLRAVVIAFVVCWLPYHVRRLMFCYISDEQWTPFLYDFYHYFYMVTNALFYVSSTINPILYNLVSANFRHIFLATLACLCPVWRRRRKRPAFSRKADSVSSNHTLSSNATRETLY
# Arrestin-AP2 inh: inhibitors of beta-arrestin/AP2 binding, primary screen, biochemical, GPCR trafficking, flow cytometry | 340,000 compounds, 0.31% hits | inhibition, % at 10 µM | FITC-arrestin peptide / GST-AP2 beads; AP2 beta2 appendage carries R879A mutation;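 active means inhibition above a set limit, near 3 SD of compounds lacking own fluorescence, cut at about 54% in these data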;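 further: plate controls were DMSO wells for no effect and 5 µM unlabelled arrestin peptide for full effect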
#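 Material – GST-tagged AP2 beta2-adaptin appendage (R879A) on 4 µm glutathione beads · Probe or stimulus – fluorescein-tagged arrestin peptide at 50 nM final · Timing – 12 min plus 1 h, RT · Detection – bead flow cytometry, FITC channel · Read-out basis – inhibition as reduced fluorescein signal on beads, percent · Medium – PBS plus Tween 20 (0.05%) and BSA (0.1%)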
# T cell modulator: modulators of CD8 T cell-vesicle binding, primary screen, mouse 2C CD8+ T cells, flow cytometry; 2C CD8+ T cell-vesicle binding; stronger effect = lower value; 330,000 compounds, 0.068% hits; response (vesicle binding), % at 7 µM; AID 2052, 2009;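 active means response, share of CD8 T cells binding vesicles, and their 90th percentile fluorescence all below set limits, cut at about 80% in these data, passing the limit was not always enough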;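 further: values below 100% mean blocked vesicle binding to the CD8+ T cells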
#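 Also added: QL9-peptide-loaded Drosophila micro-vesicles bearing Ld, ICAM-1 and B7-1; Test system: purified 2C TCR transgenic mouse naive CD8+ T cells; Measured by: cytometric PE anti-B7-1 and Alexa647 anti-CD8 signals after 1% paraformaldehyde fixation; Timing: binding step 1.5 h, 37 °C, antibody labelling 20 min, ice.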
# Arr-AP2 CP1: inhibitors of arrestin peptide binding to AP2, confirmation, biochemical, cherry pick 1, flow cytometry beads | shares compounds with Arrestin-AP2 inh | 1,300 compounds, 2% hits | AID 504908, 2011 | GST-AP2 beads, FITC arrestin peptide binding; GST-fused beta2-adaptin appendage, R879A mutant | inhibition, % at 10 µM;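 active means inhibition above a set limit, roughly 3 SD of non-fluorescent compound noise, cut at about 38% in these data; inactive means inhibition at or below that limit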;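 further: loss of bead fluorescence from 50 nM FITC arrestin peptide bound to appendage; 0% = negative control wells and 100% = excess unlabelled arrestin peptide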
# GST-FITC bead: GST-fluorescein capture on glutathione beads, confirmation, artefact control for arrestin-AP2 inhibitor project, biochemical, cherry pick 1, flow cytometry. 1,300 compounds, 2% hits. GST-fluorescein binding to GSH beads, fluorescence, counter-screen. inhibition, % at 10 µM. shares compounds with Arrestin-AP2 inh. AID 588338, 2011;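 active means inhibition above 50%, about 3 SD of the inhibition seen with non-fluorescent compounds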;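 further: fluorescein maleimide labelled GST captured on 4 micron glutathione beads; higher means more loss of bead fluorescence from quenching or blocked binding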
# Numbers without * were called inactive; · = no result given. The list is not random: actives were taken first. Their share in the collection is about 0.89%.
SMILES,MIN6 prolif,V-ATPase pH,Xi reactivation,NTR1 ag,Arrestin-AP2 inh,T cell modulator,Arr-AP2 CP1,GST-FITC bead
O=S(=O)(c1ccc(F)cc1)N1CC[C@@H]2[C@H](CO)Nc3ccc(C#CC4CC4)cc3[C@@H]21,·,·,0,·,·,·,·,·
CCCNC(=O)[C@H]1[C@H](CO)[C@H]2Cn3c(cccc3=O)[C@@H]1N2S(=O)(=O)c1ccccc1F,·,·,0,·,·,·,·,·
CC(OC(=O)c1ccc2ncsc2c1)C(=O)N(C)C1CCCCC1 (centres undefined),-4,-3,1,-1,60*,320,16,-8
CCOc1ccc(/C=C/C(=O)NCCc2ccc(OC)c(OC)c2)cc1,0,-2,0,1,57*,280,-12,-8
Cc1cc(NC(=O)c2cnn3c(C(F)F)cc(-c4ccccc4)nc23)no1,0,6,·,8,1,136,3,2
CCOC(=O)c1cc2c(nc1NC(=S)NCc1ccccc1)CCCC2,-2,3,0,-1,103*,101,-6,-2
COc1cc2c(cc1NC(=O)CSc1cccc[n+]1[O-])oc1ccccc12,0,-4,0,-2,56*,368,0,0
CCCC(=O)N(Cc1cc(=O)[nH]c2ccccc12)c1ccccc1C,3,-5,0,-1,61*,331,8,-1
Cc1cc(C(=O)OCC(=O)NCCc2ccccc2)c2ccccc2n1,6,-6,0,-2,54*,371,4,1
Cc1cccc(NC(=O)Nc2cnccn2)c1C,-5,-1,1,1,-5,257,-8,-5
Cc1ccc(Cc2ccc(C(=O)NNC(N)=S)o2)cc1,-2,-3,0,-1,59*,200,-8,-2
CCOC(=O)C1CCN(C(=S)Nc2ccc(Cl)cc2C)CC1,2,0,0,1,-3,172,·,·
CC(C)CCc1noc(CN(C)CCC2CCOCC2)n1,1,-1,0,1,34,280,·,·
CCOc1ccc(-c2csc(NC(=O)CSCC(=O)O)n2)c2ccccc12,1,-6,0,2,62*,126,7,0
CNC[C@H]1Oc2ccc(N(C)C)cc2C(=O)N(C)C[C@@H]1C,·,·,0,·,·,·,·,·
O=C(Cc1ccc(F)cc1)N1CCC2(CC1)NCCc1[nH]cnc12,-2,-2,0,0,56*,410,3,-4
COc1cccc(NC(=O)CCCn2c(=O)[nH]c3ccccc3c2=O)c1,-1,5,·,-1,27,280,2,-2
